Source: EPA's CvTdb concentration-time database

Columns and labels:
Rat [1] = assay: concentration in plasma after dosing; conditions: 3 h; dosed: Primidone; 30 mg/kg; oral; Female; F344
Rat [2] = assay: concentration in plasma after dosing; conditions: 0.5 h; dosed: Primidone; 130 mg/kg; oral; Male; Harlan Sprague Dawley
Rat [3] = assay: concentration in plasma after dosing; conditions: 0.25 h; dosed: Primidone; 30 mg/kg; oral; Male; F344
Rat [4] = assay: concentration in plasma after dosing; conditions: dosed: 2-Hydroxy-4-methoxybenzophenone, 500 mg/kg, oral, Female, F344
Rat [5] = assay: concentration in plasma after dosing; conditions: dosed: 2-Hydroxy-4-methoxybenzophenone, 500 mg/kg, oral, Female, F344; remark: listed apart in the source
Rat [6] = assay: concentration in plasma after dosing; conditions: dosed: 2-Hydroxy-4-methoxybenzophenone, 250 mg/kg, oral, Male, F344
Rat [7] = assay: concentration in plasma after dosing; conditions: dosed: 2-Hydroxy-4-methoxybenzophenone, 500 mg/kg, oral, Female, F344; remark: listed apart in the source
Mouse [8] = assay: concentration in plasma after dosing; conditions: 0.25 h; dosed: 2-Hydroxy-4-methoxybenzophenone; 250 mg/kg; oral; Female; B6C3F1
Rat [9] = assay: concentration in plasma after dosing; conditions: dosed: 2-Hydroxy-4-methoxybenzophenone, 100 mg/kg, oral, Male, F344
Mouse [10] = assay: concentration in plasma after dosing; conditions: 0.25 h; dosed: 2-Hydroxy-4-methoxybenzophenone; 50 mg/kg; iv; Male; B6C3F1
Rat [11] = assay: concentration in plasma after dosing; conditions: dosed: Methyleugenol, 37 mg/kg, oral, Male, F344/N
Rat [12] = assay: concentration in plasma after dosing; conditions: dosed: Methyleugenol, 37 mg/kg, oral, Male, F344/N; remark: listed apart in the source
Hamster = assay: concentration in plasma after dosing; conditions: dosed: 2,4-Dichlorophenoxyacetic acid, 2.0 mg/kg, oral, Male, Syrian Golden
Procedure, shortened: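 Concentration-versus-time or amount-versus-time points were compiled from published in vivo toxicokinetic studies and from two structured collections. The studies were found by PubMed searching, classifier screening and manual review. Points were mostly digitised from plot screenshots with WebPlotDigitizer, otherwise copied from tables, and kept in the reported units. Dose, route, subject details and medium were curated by hand from each paper, and sampling and analytical methods follow each source and were often unreported.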

Mouse [13] = assay: concentration in plasma after dosing; conditions: dosed: 2,4-Dichlorophenoxyacetic acid, 1.0 mg/kg, iv, Male, B6C3F1
Mouse [14] = assay: concentration in plasma after dosing; conditions: dosed: 2,4-Dichlorophenoxyacetic acid, 5.2 mg/kg, oral, Male, B6C3F1
Rat [15] = assay: concentration in brain after dosing; conditions: 10 min; dosed: alpha-Thujone; 50 mg/kg; oral; Female; Harlan Sprague Dawley
Rat [16] = assay: concentration in brain after dosing; conditions: 12 h; dosed: alpha-Thujone; 50 mg/kg; oral; Male; Harlan Sprague Dawley
Rat [17] = assay: concentration in plasma after dosing; conditions: 6 h; dosed: alpha-Thujone; 25 mg/kg; oral; Male; Harlan Sprague Dawley
Rat [18] = assay: concentration in plasma after dosing; conditions: 5 min; dosed: alpha-Thujone; 50 mg/kg; oral; Female; Harlan Sprague Dawley
Rat [19] = assay: concentration in plasma after dosing; conditions: 3 h; dosed: alpha-Thujone; 50 mg/kg; oral; Female; Harlan Sprague Dawley
Rat [20] = assay: concentration in liver after dosing; conditions: 3 h; dosed: Perfluorohexane-1-sulphonic acid – potassium salt; 16 mg/kg; oral; Female; F344
Rat [21] = assay: concentration in brain after dosing; conditions: 48 h; dosed: Perfluorohexane-1-sulphonic acid – potassium salt; 16 mg/kg; oral; Female; Harlan Sprague Dawley
Rat [22] = assay: concentration in brain after dosing; conditions: 3 h; dosed: Perfluorohexane-1-sulphonic acid – potassium salt; 16 mg/kg; oral; Female; F344
Rat [23] = assay: concentration in brain after dosing; conditions: 24 h; dosed: Perfluorohexane-1-sulphonic acid – potassium salt; 16 mg/kg; oral; Female; Harlan Sprague Dawley
Rat [24] = assay: concentration in kidney after dosing; conditions: 12 h; dosed: Perfluorohexane-1-sulphonic acid – potassium salt; 16 mg/kg; oral; Female; Harlan Sprague Dawley
Rat [25] = assay: concentration in plasma after dosing; conditions: dosed: Perfluorohexane-1-sulphonic acid – potassium salt, 4 mg/kg, oral, Male, F344
Rat [26] = assay: concentration in kidney after dosing; conditions: 24 h; dosed: Perfluorohexane-1-sulphonic acid – potassium salt; 16 mg/kg; oral; Female; F344
Rat [27] = assay: concentration in kidney after dosing; conditions: 192 h; dosed: Perfluorohexane-1-sulphonic acid – potassium salt; 16 mg/kg; oral; Female; F344
Rat [28] = assay: concentration in plasma after dosing; conditions: 5 min; dosed: Pyridine; 10 mg/kg; iv; Male; F344
Rat [29] = assay: concentration in plasma after dosing; conditions: 2 h; dosed: Pyridine; 5 mg/kg; iv; Male; F344
Rat [30] = assay: concentration in plasma after dosing; conditions: dosed: Pyridine, 25 mg/kg, oral, Male, F344
Rat [31] = assay: concentration in plasma after dosing; conditions: 20 min; dosed: Pyridine; 10 mg/kg; iv; Male; F344

CCC1(c2ccccc2)C(=O)NCNC1=O [Primidone]
Conditions	concentration in plasma [ng/mL]
Rat [1]	19900
Rat [2]	47000
Rat [3]	8900

O=C(c1ccccc1)c1ccc(O)cc1O [2,4-Dihydroxybenzophenone]
Conditions	concentration in plasma [ng/mL]
Rat [4], 0.5 h	675
Rat [4], 12 h	221
Rat [5], 10 h	150
Rat [5], 10 min	258
Rat [6], 0.25 h	33
Rat [6], 4 h	90.4
Rat [7], 0.5 h	669
Rat [7], 12 h	198
Rat [9], 0.5 h	142
Rat [9], 5 h	65.6

Conditions	concentration in plasma [ng/mL]
Mouse [8]	1050
Mouse [10]	1970

C=CCc1ccc(OC)c(OC)c1 [Methyleugenol]
concentration in plasma [ng/mL]
Conditions	1.5 h	2 min	3 h	6 h
Rat [11]	–	36	46.1	–
Rat [12]	23.6	–	–	8

O=C(O)COc1ccc(Cl)cc1Cl [2,4-Dichlorophenoxyacetic acid]
concentration in plasma [ng/mL]
Conditions	Hamster	Mouse [13]	Mouse [14]
0.25 h	6170	–	12900
0.5 h	–	6070	21100
1 h	492	–	–
2 h	1870	–	18600
2.5 min	146	8150	–
3 h	–	446	8140
4 h	–	–	8940
5 min	4920	–	18900
6 h	–	–	2910
10 h	–	–	212
10 min	1970	8340	–

CC(C)[C@]12CC(=O)[C@H](C)[C@H]1C2 [alpha-Thujone]
Conditions	concentration in brain [ng/g]	concentration in plasma [ng/mL]
Rat [15]	2340	–
Rat [16]	107	–
Rat [17]	–	42.9
Rat [18]	–	112
Rat [19]	–	303

O=S(=O)([O-])C(F)(F)C(F)(F)C(F)(F)C(F)(F)C(F)(F)C(F)(F)F.[K+] [Perfluorohexane-1-sulphonic acid – potassium salt]
Conditions	concentration in brain [ng/g]	concentration in kidney [ng/g]	concentration in liver [ng/g]
Rat [20]	–	–	63900
Rat [21]	496	–	–
Rat [22]	1600	–	–
Rat [23]	701	–	–
Rat [24]	–	31200	–
Rat [26]	–	28100	–
Rat [27]	–	16700	–

Rat [25]
Conditions	concentration in plasma [ng/mL]
0.25 h	5490
12 h	31800
528 h	8940

c1ccncc1 [Pyridine]
Conditions	concentration in plasma [ng/mL]
Rat [28]	2510
Rat [29]	2920
Rat [31]	4020

Rat [30]
Conditions	concentration in plasma [ng/mL]
0.5 h	15300
6 h	15100
